High-throughput results (PubChem)
An excerpt weighted towards active compounds, which were near 2.7% of everything screened.
Measles CPE: protection of cells from measles virus. Measles virus-infected cells, CPE protection, absorbance. protection (pct of control), % at 4 µM. 140,000 tested, 1.5% active. AID 841; in the data active means protection mostly above about 24%, no sharp cut-off; inactive means mostly below about 26%
ABCB1 block: inhibitors of human ABCB1 transporter, ABCG2 counter-screen; P08183; CCRF-Adr cells, JC-1 efflux, flow cytometry; inhibition, % at 6.6 µM; 190,000 tested, 0.067% active; in the data active means inhibition above about 40%;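 further: 0% = vehicle and 100% = reference inhibitor; higher value means more JC-1 retained so stronger ABCB1 efflux block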
DTT redox prof: compounds producing H2O2 with reducing agent – biochemical, NIH compound library profiling, artefact control for MLSCN library redox annotation, primary screen | DTT-dependent redox cycling H2O2, phenol red/HRP absorbance; 100% = 100 µM peroxide control, 0% = buffer | activation, % at 10 µM | 200,000 tested, 0.03% active | AID 878;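 active means activation of at least 50% relative to the plate's high and low controls in the primary single-dose screen; inactive means activation below 50%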;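 further: compound incubated with DTT at 0.8 mM final as the reducing agent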
FLuc stim CS: firefly luciferase counter-screen for stimulation assays | ATPlite luciferase biochemical, luminescence, 10 min; 0 = ATP-free wells, 1 = DMSO control | activation factor at 10 µM | 200,000 tested, under 10 active | AID 1027;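 active means luciferase activation factor, scaled between plate controls, of at least 2 with compound at 10 µM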
Target sequence (P08659 whole entry, looked up): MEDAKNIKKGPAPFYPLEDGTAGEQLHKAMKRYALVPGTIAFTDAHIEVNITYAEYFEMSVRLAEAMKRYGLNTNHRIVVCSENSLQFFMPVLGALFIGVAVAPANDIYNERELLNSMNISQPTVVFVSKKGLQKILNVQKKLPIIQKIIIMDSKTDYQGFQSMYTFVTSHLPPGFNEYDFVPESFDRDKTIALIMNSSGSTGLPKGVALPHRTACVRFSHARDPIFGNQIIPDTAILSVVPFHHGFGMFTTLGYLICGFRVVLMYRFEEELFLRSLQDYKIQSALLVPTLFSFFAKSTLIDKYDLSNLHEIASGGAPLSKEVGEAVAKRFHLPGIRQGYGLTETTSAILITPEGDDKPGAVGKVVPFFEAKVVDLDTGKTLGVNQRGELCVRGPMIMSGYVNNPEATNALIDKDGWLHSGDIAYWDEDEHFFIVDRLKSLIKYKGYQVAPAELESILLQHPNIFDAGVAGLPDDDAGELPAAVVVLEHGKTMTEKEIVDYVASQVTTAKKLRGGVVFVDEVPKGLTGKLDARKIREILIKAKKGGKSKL
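System: cell-free luciferase reagent; medium: PBS as buffer for the ATP substrate; doses: test compounds dosed from 2 mM stocks in 100% DMSO; incubation: 10 min, room temperature; measured by: luminescence from luciferase reaction; read-out: luciferase activation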
ABCG2 inh: blocks JC-1 efflux by human ABCG2 transporter | Q9UNQ0 | IgMXP3 cells, flow cytometry | inhibition, % at 6.6 µM | 190,000 tested, 0.1% active;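 active means inhibition above 80%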;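 further: 0% = DMSO and 100% = nicardipine control wells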
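Measure – % inhibition of efflux relative to nicardipine and DMSO · Test system – ABCG2 IgMXP3 and barcoded ABCB1 CCRF-Adr cell mix · Control set – nicardipine as high control, DMSO as low control · Compound – one concentration, 6.6 µM final · Signal – flow cytometry of retained JC-1 fluorescence · Timing – 10 min exposure at 25 °C with rotation, no wash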
FLuc inh counter: Photinus pyralis luciferase inhibition counter-screen; ATPLite firefly luciferase biochemical luminescence, 10 min; inhibition, % at 10 µM; 200,000 tested, 1.5% active; AID 1006;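 active means inhibition above about 50% when tested at 10 µM, limit read from the data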
* = called active by the depositor; . = no result shown.

SMILES	Measles CPE	ABCB1 block	DTT redox prof	FLuc stim CS	ABCG2 inh	FLuc inh counter
FC(F)(F)c1cnc(-c2cnc(-c3ccccn3)nc2)c(Cl)c1	.	0	-1	0.4	6	64*
COCC(=O)NNS(=O)(=O)c1ccccc1[N+](=O)[O-]	20	2	0	1.1	4	-8
CC(=O)CCCCn1cnc2c1c(=O)n(C)c(=O)n2C	.	.	.	1	3	-1
O=c1[nH]c(N/N=C\c2ccc3c(c2)OCO3)nc2ccccc12	.	1	0	0.2	0	76*
COc1ccccc1NC(=O)Nc1cc(F)ccc1F	.	1	0	1	17	0
CSc1nc(C)cc(SCC(=O)N/N=C/c2ccccc2)n1	12	0	0	1	1	1
O=C1C(CCCNC(=S)NCc2ccccc2)NC(=S)N1Cc1ccccc1 (configuration not stated)	4	-1	0	1	-3	-5
Cc1cc2nc(-c3ccc(SCc4ccccn4)nc3)[nH]c2cc1C	.	0	0	0.8	0	18
CS/C(=N/S(=O)(=O)c1ccc(C)cc1)c1ccccc1	18*	1	0	1	9	-3
COc1ccc(-c2nc3ccccn3c2C=O)cc1	9	1	0	0.4	6	61*
Cc1cc(C(=O)CSc2nnc(N)s2)c(C)n1Cc1cccs1	4	1	0	0.1	11	91*
Cc1cc(C(=O)Cn2nnc3ccccc3c2=O)c(C)n1-c1ccccc1F	97*	0	0	0.1	1	85*
COc1ccc(NC(=O)CN2CCC(C(N)=O)(N3CCCCC3)CC2)c(OC)c1	.	1	0	1.1	42	-5
CCOC(=O)N1CCN(S(=O)(=O)c2cccc3ccc(C)nc23)CC1	14	1	1	1.1	2	-6
CCOC(=O)c1c(C)n(C)c2ccc(OC(=O)c3ccoc3)cc12	39*	-3	-3	1	2	-3
COc1ccccc1OCCN1CSC(=S)N(C)C1	34*	0	0	1	1	-4
NC(=O)c1sc2nc3c(cc2c1N)CCC3	.	0	0	0.8	4	23
O=C(CCS(=O)(=O)c1cccs1)Nc1ccc(C(=O)NC2CCCC2)cc1	.	0	0	1.1	1	-8
O=C(Nc1nccs1)c1ccc(-c2ccc([N+](=O)[O-])cc2)o1	.	0	8	0.8	2	21
COc1cccc(-n2c(SCC(=O)N3CCCC3)nc3c([nH]c4ccccc43)c2=O)c1	.	.	0	.	.	.
CCOc1ccc(/C=N/NC(=O)c2[nH]ncc2Br)c(O)c1	.	-1	-1	0.1	-7	91*
CCc1ccc(NC(=O)N(CCOC)C2CCN(C(C)=O)CC2)cc1	65*	0	0	1.1	2	-6
O=C(Nc1ccccc1)c1cc2ccccc2o1	1	1	-1	0.3	6	74*
CCOC(=O)CNC(=O)c1cn(CC)c(=O)c2cc(OC)c(OC)cc12	8	0	-2	1.1	1	-7
O=[N+]([O-])c1cc(S(=O)(=O)N2CCCCC2)ccc1NCCCN1CCOCC1	.	1	-1	1.1	3	-6
SMILES	Measles CPE	ABCB1 block	DTT redox prof	FLuc stim CS	ABCG2 inh	FLuc inh counter
C=CCn1cnc2c(nnn2-c2ccc(C)c(Cl)c2)c1=O	.	0	0	1	12	-2
Cc1ccc(C(=O)CSc2nnnn2C(C)C)c(C)c1	4	1	2	0.5	6	54*
CC(C)CNS(=O)(=O)c1ccc(S(=O)(=O)NC2CCOC(C)(C)C2)cc1 (configuration not stated)	.	.	-1	.	.	.
O=C1C(c2cc(=O)c3ccccc3[nH]2)=C(O)c2ccccc21	4	-1	0	0.1	-10	89*
CCOc1ccc(/C=C/C(=O)NCc2ccccc2)cc1	3	0	0	0.9	6	11
Cc1n(CC(O)COC2CCCCC2)c2ccccc2[n+]1C (configuration not stated)	29	0	1	1.1	0	-6
Cc1nn(-c2ccccc2)c2sc(C(=O)OCc3nnc(-c4ccccc4)o3)cc12	10	1	0	1.1	9	-7
COc1ccc(C(=O)NCCCN2CCOCC2)cc1OC	66*	1	0	1.1	2	-9
O=c1[nH]c2ccc(Br)cc2c(-c2ccccc2)c1N1CCOCC1	56*	2	0	1.1	8	-7
O=[N+]([O-])c1ccc2c(c1)[nH]c(=S)n2-c1ccccc1	.	-1	0	1.1	-2	-7
N#Cc1c(Nc2ccccc2)sc(C(=O)c2ccccc2)c1N	68*	0	-2	1	1	-3
NC(=O)C1=C[C@@H](c2ccccc2)C[C@@H](OCc2ccc(CO)cc2)O1	.	1	-1	1	2	0
S=C1c2ccccc2CN1c1ccccc1	3	0	0	0.9	0	8
Cc1c(NS(=O)(=O)c2ccc3[nH]c(=O)[nH]c3c2)c(=O)n(-c2ccccc2)n1C	25	1	1	1.1	3	-8
Cc1ccc(C)c(OCCn2c(=O)c3c(ncn3C3CCCC3)n(Cc3ccccc3)c2=O)c1	6	37	2	1	84*	-4
CC(C)(C)n1cnc2cc(NCc3cccs3)ccc21	.	0	-1	0.8	9	20
c1cncc(-c2nc3cc4ccccc4cc3[nH]2)c1	7	1	2	0.2	7	82*
O=S(=O)(NCc1ccccc1)NCc1cccc(C(F)(F)F)c1	.	1	-2	1	2	4
O=C(CN1C(=O)C2C3C=CC(C3)C2C1=O)N1CCc2ccccc2C1 (configuration not stated)	3	0	0	1	1	2
Cc1c(Cl)cccc1NC(=O)c1cc(C2CC2)on1	4	0	0	1	1	-3
COc1cccc(-c2cc(C(=O)Nn3cnnc3)c3ccccc3n2)c1	6	0	0	0.2	0	82*
c1ccc(-c2noc(-c3cccc4ccccc34)n2)nc1	11	1	1	0.2	5	77*
Cc1cc(C(=O)CN2C(=O)c3ccccc3S2(=O)=O)c(C)n1-c1ccccc1	6	1	1	0.4	2	63*
